Bioassay records (PubChem)
hERG protect = shields human hERG channel from block by proarrhythmic agents | hit rate 0.51% among 310,000 | AID 1511 | Q12809 | activation (rescue from dofetilide block), less the hit threshold, % at 10 µM | CHO-hERG, FluxOR thallium flux, dofetilide IC70 present;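 active means activation above the mean of controls blocked by dofetilide plus 5 SD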;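 further: thallium influx through hERG after potassium depolarization seen as dye fluorescence rise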
KCNQ1 act = potentiates or activates the human KCNQ1 potassium channel. CHO-K1 KCNQ1, thallium flux FluxOR fluorescence; active compounds read high. B-score at 10 µM. hit rate 0.35% among 310,000;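 active means fluorescence ratio B-score, a plate-corrected score, at least three library SD, with initial intensity B-score within 5 SD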
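Material: CHO-K1 cells stably expressing KCNQ1. Medium: assay buffer for compound exposure, DMSO matched across wells. Reagent: K+/Tl+ depolarizing stimulus. Compound dosing: single-concentration screen. Times: 37 °C overnight plating, 90-min dark dye load, 20-min compound pretreatment. Technique: FluxOR Tl+ flux fluorescence.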
KCNQ1 inh = inhibitors of human KCNQ1 potassium channel; hit rate 1.3% among 310,000; CHO-K1 KCNQ1, FluxOR thallium flux fluorescence; active compounds read high; P51787; AID 2642; B-score at 10 µM;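 active means compounds whose thallium flux B-score, printed positive for inhibition, exceeds three library SD while starting fluorescence stays within three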;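 further: channel opened by potassium depolarization with thallium stimulus after 20 min compound exposure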
KCNK3 inh = human KCNK3 channel inhibition, primary screen; O14649; CHO-KCNK3 thallium flux, FluxOR fluorescence; active compounds read low; B-score at 10 µM; hit rate 0.84% among 340,000; AID 602410;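 active means B-score under library mean minus 4 SD, starting fluorescence ratio at most library mean plus 5 SD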;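 further: more negative B-score means stronger inhibition of thallium flux through KCNK3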
KCC2 mod = KCC2 (human) Cl- transport modulation; KCC2 cells, thallium flux FluoZin-2 fluorescence; AID 1456; B-score of Tl+ flux slope (higher = more flux/activation; lower = inhibition) at 10 µM; hit rate 2.2% among 190,000; Q9H2X9;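 active means thallium flux slope and its plate-corrected score both differing from the plate sample mean at a set confidence after two filtering rounds, in either direction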;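 further: slope of fluorescence scaled to starting intensity during 10 to 20 s after thallium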
KCNK9 block = blocks the human KCNK9 two-pore domain potassium channel; Q9NPC2; HEK293 KCNK9, FluxOR thallium flux fluorescence; active compounds read low; B-score at 10 µM; hit rate 1.2% among 310,000; AID 488922;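 active means ratio B-score over 3 SD below the library mean, with starting fluorescence within 5 SD of its mean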;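 further: negative B-score means less thallium flux so channel inhibition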
KCC2 secondary = confirmation of human KCC2 transport modulators | hit rate 15% among 3,700 | shares compounds with KCC2 mod | HEK293-KCC2, thallium flux, FluoZin2 fluorescence; active compounds read high | AID 1713 | normalised thallium flux (F/F0 slope) at 10 µM;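 active means thallium flux slope above the same plate's solvent-only control mean plus 3 SD; inconclusive means the two replicate wells disagree; inactive means no significant difference from solvent-only control wells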
KCC2 bumet counter = bumetanide-insensitive thallium flux in KCC2 cells with ouabain, counter-screen; shares compounds with KCC2 mod; HEK293-KCC2 + bumetanide/ouabain, thallium flux FluoZin2; active compounds read high; normalized thallium flux at 10 µM; hit rate 49% among 3,700; AID 1714;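 active means thallium entry rate above the same plate's blocked-transporter control wells by more than 3 SD; inconclusive means the two repeat wells disagree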;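 further: raw slope of fluorescence over initial fluorescence between 10 and 20 s after thallium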
KCC2 sec2 = confirmation of human KCC2 transport modulators; shares compounds with KCC2 mod; HEK293-KCC2, thallium flux FluoZin2 fluorescence; actives lie on both sides; F/F0 rise rate, 10–20 s post-thallium; normalized thallium flux at 10 µM; hit rate 23% among 3,700;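 active means thallium flux slope more than 3 SD above or below the plate's solvent-only control mean, mostly below; inconclusive means the two repeat wells disagreed; inactive means no significant shift from solvent-only controls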;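 further: raw slope with 0.1% DMSO as baseline and bumetanide as block control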
HEK293 Tl flux = counter-screen for KCC2 modulators: effect in parental HEK293 cells. thallium flux rate (normalised fluorescence) at 10 µM. hit rate 46% among 3,700. thallium flux FluoZin2, ouabain; baseline-ratio fluorescence slope, 10–20 s after thallium. shares compounds with KCC2 mod;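 active means thallium flux rate significantly above the same plate's solvent-only control wells, beyond their mean plus 3 SD; inconclusive means the two replicate wells gave conflicting results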
KCC2 retest ouab = confirmation of human KCC2 modulators with ouabain; shares compounds with KCC2 mod; HEK293-KCC2, thallium flux FluoZin2 fluorescence; bidirectional: low = inhibitor, high = activator; raw Tl+ flux slope (below DMSO = inhibition, above = activation) at 10 µM; hit rate 48% among 3,700; AID 1717;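 active means thallium flux slope beyond 3 SD from same-plate DMSO control mean in most replicates, usually higher, sometimes lower; inconclusive means repeat tests gave conflicting results; inactive means no significant difference from controls in most replicates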;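 further: slope of initial-normalized fluorescence between seconds 10 and 20 after thallium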
HEK293 Tl flux2 = acts in parental HEK cells, second KCC2 counter-screen. shares compounds with KCC2 mod. HEK293 parental, thallium flux FluoZin-2 fluorescence slope. thallium flux slope at 10 µM. hit rate 33% among 3,700. AID 1718;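 active means thallium flux slope above the same plate's solvent-control mean plus 3 SD in both duplicate wells; inconclusive means duplicate wells that disagreed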;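 further: run without ouabain in cells lacking the KCC2 cotransporter; slope of fluorescence scaled to its starting value between 10 and 20 s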
KCNQ1 block val = confirmation of human KCNQ1 potassium channel inhibitors | shares compounds with KCNQ1 inh | KCNQ1 cell line, FluxOR thallium flux fluorescence | inhibition, % at 10 µM | hit rate 93% among 1,600 | AID 588353;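 active means primary screen active, with duplicate mean exceeding buffer control mean plus 3 SD of buffer wells, cut at about 28% in these data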;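 further: 0% = buffer control ratio and 100% = XE991 inhibitor control ratio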
CHO Tl flux = counter-screen for KCNQ1 inhibitors: effect in parental CHO cells; shares compounds with KCNQ1 inh; parental CHO-K1, FluxOR thallium flux fluorescence ratio; active compounds read low; zero means no signal rise above baseline; fluorescence ratio (Tl flux) at 10 µM; hit rate 21% among 1,600; AID 588366;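 active means mean of duplicate thallium-flux fluorescence ratios in parental host cells more than 5 SD below the buffer control mean, cut at about 0.38 in these data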;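 further: ratio is peak minus minimum fluorescence divided by baseline fluorescence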
KCNQ1 ephys val = blocks human KCNQ1 current in automated patch clamp; shares compounds with KCNQ1 inh; KCNQ1-CHO cells; calls only at 10 µM; hit rate 20% among 490; AID 624120;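 active means KCNQ1 current drop exceeding 3 SD of negative control wells, seen in both duplicate runs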;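 further: steady state current during a 2 s step from -80 to +40 mV; negative values mean current inhibition and positive values mean potentiation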
KCNQ2 spec = selectivity of KCNQ1 inhibitors: inhibition of rat KCNQ2 channel. hit rate 71% among 1,600. inhibition, % at 10 µM. KCNQ2 cells, FluxOR thallium flux fluorescence. shares compounds with KCNQ1 inh. AID 651746;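 active means mean percent inhibition of the KCNQ2 thallium signal more than 5 SD above the buffer-only control wells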;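 further: KCNQ2 expressed in CHO cells; 0% = buffer control wells and 100% = XE-991 inhibitor control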
KCNQ1-KCNE1 inh = KCNQ1 inhibitor that also blocks human KCNQ1/KCNE1 channel; shares compounds with KCNQ1 inh; KCNQ1/KCNE1 cells, FluxOR thallium flux fluorescence; inhibition, % at 10 µM; hit rate 77% among 1,600;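 active means mean percent inhibition of duplicate wells above the buffer-only control mean plus 3 SD of those controls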;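 further: 0% = buffer only wells and 100% = XE-991 inhibitor control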
Numbers without * were called inactive; i = inactive; ? = inconclusive; / = no result shown; + = active, no number. Rows were chosen to be rich in hits. Some 4.1% of all compounds tested hit in one or more screens of this group.

SMILES | hERG protect | KCNQ1 act | KCNQ1 inh | KCNK3 inh | KCC2 mod | KCNK9 block | KCC2 secondary | KCC2 bumet counter | KCC2 sec2 | HEK293 Tl flux | KCC2 retest ouab | HEK293 Tl flux2 | others
O=C(NC(=S)Nc1ccc(N2CCOCC2)cc1)c1cccs1 | 0.0 | i | i | i | 3.15* | i | 0.00968 | 0.0328* | 0.0316 | ? | 0.0229 | 0.011
Cc1nn(-c2ccc(F)cc2)c(Cl)c1/C=C(\CC(=O)O)c1nc2ccccc2s1 | -14.9 | i | i | i | -6.83* | i | 0.00881 | 0.00673 | ? | 0.00661 | 0.0133* | 0.00983
COC(=O)c1c(NC(C)=O)csc1C | -7.3 | i | i | i | 0.298 | i | / | / | / | / | / | /
Cc1cc(C(=O)C(C(c2ccccc2)N2CCOCC2)N2CCOCC2)ccc1Cl (stereo not given) | / | / | / | i | / | / | / | / | / | / | / | /
O=C1C2C3C=CC(C3)C2C(=O)N1c1ccc(Cc2ccncc2)cc1 (stereo not given) | -4.1 | i | i | i | 0.433 | i | / | / | / | / | / | /
O=C(NCCOc1ccc(F)cc1)c1ccccc1SCc1ccccc1 | -24.6 | i | 7* | i | -5.45* | i | 0.00513 | ? | 0.0188* | 0.00588* | 0.0116* | 0.00893 | KCNQ1 block val=102.0*;CHO Tl flux=0.485;KCNQ1 ephys val=+;KCNQ2 spec=106.0%*;KCNQ1-KCNE1 inh=169.0%*
Cc1nc(N)nc(N(C)c2ccccc2)c1Br | / | / | / | i | / | / | / | / | / | / | / | /
CCCN(CC1CC1)C(=S)Nc1ccc(C(C)=O)cc1 | -0.7 | i | i | i | 0.118 | i | / | / | / | / | / | /
C=CC[C@]12CCc3ccccc3C1N(c1ccc(C(=O)OCC)cc1)C2=O (stereo not given in full) | / | / | / | i | / | / | / | / | / | / | / | /
COc1ccc(/C=N/Nc2snc(SC)c2C#N)cc1OC | -5.1 | i | i | i | -0.253 | i | / | / | / | / | / | /
COc1ccc(S(=O)(=O)Nc2ccccc2C(=O)Nc2nc(-c3ccc(F)cc3)cs2)cc1OC | -20.4 | i | 9* | i | -6.21* | i | 0.00597* | 0.00573 | 0.0304 | ? | 0.0122* | 0.0103 | KCNQ1 block val=166.5*;CHO Tl flux=0.318*;KCNQ2 spec=89.0%*;KCNQ1-KCNE1 inh=+
NS(=O)(=O)c1cccc(NC(=O)CN2CCc3ccccc32)c1 | -11.2 | i | i | i | 1.7 | i | / | / | / | / | / | /
CCCCc1ccc(-n2c(Cc3cccs3)n[nH]c2=S)cc1 | -12.4 | i | i | i | 58.4* | i | 0.00597 | 0.0968* | 0.0633* | 0.0799* | 0.0525* | 0.0668*
CCOC(=O)CSc1nc2cc(C(=O)N3CCC(C(N)=O)CC3)ccc2c(=O)n1-c1ccccc1 | -18.7 | i | i | i | 0.068 | i | / | / | / | / | / | /
N#CC1=C(N)Oc2cc(O)c(Cl)cc2C1c1cccnc1 (stereo not given) | -24.6 | i | i | i | / | i | / | / | / | / | / | /
CCOc1ccccc1C(=O)NC1CC2CCCC(C1)N2Cc1nnnn1Cc1ccco1 (stereo not given) | 22.5* | i | i | i | -4.02* | i | 0.00621 | 0.00537 | 0.0311 | 0.00593 | ? | 0.0095
CCOC(=O)[C@H]1[C@H]2COc3ccc(Cl)cc3[C@@H]2N2C(=O)CN(Cc3ccc(Cl)cc3)C(=O)[C@@]12C | / | / | / | i | / | / | / | / | / | / | / | /
Cc1ccsc1CN(C)C(=O)CN1C(=O)NC(c2ccccc2)(c2ccccc2)C1=O | / | / | / | i | / | / | / | / | / | / | / | /
CCCc1c(-c2ccc(O)cc2)nn(-c2ccc(O)cc2)c1-c1ccc(O)cc1 | -35.6 | i | 13* | -8.97* | -2.48* | i | 0.0072 | 0.00463 | 0.0331 | ? | 0.0192 | 0.01 | KCNQ1 block val=146.5*;CHO Tl flux=0.254*;KCNQ2 spec=i;KCNQ1-KCNE1 inh=+
O=C(NCCc1ccc(Cl)cc1)C1CCC(CNc2nc(=S)[nH]c3ccccc23)CC1 (stereo not given) | -13.4 | i | i | i | -0.000184 | i | / | / | / | / | / | /
S=c1[nH]nc(-c2cccs2)n1C1CCCCC1 | -9.3 | i | i | i | 11.5* | i | 0.011 | 0.0158* | 0.0359 | 0.0132* | 0.0257* | ?
CCNC(=S)NN=C1c2ccccc2-c2ccccc21 | -20.1 | i | i | i | 33.8* | i | 0.0178* | 0.0506* | 0.0333 | 0.0672* | 0.0469* | 0.0163*
CCCCCCN1C(=O)C(O)=C(C(C)=O)C1c1ccc(Cl)cc1 (stereo not given) | -7.2 | i | i | i | -3.3* | i | 0.00927 | ? | 0.0298 | 0.00824 | 0.0141* | 0.0112
